This note sets out measurements from the RNAGym collection of RNA variant scans (doi:10.1126/science.aae0568).

B1: tRNA (parent)
chain: GUUCCGUUGGCGUAAUGGUAACGCGUCUCCCUCCUAAGGAGAAGACUGCGGGUUCGAGUCCCGUACGGAACG

Fewer inactive variants are shown than the library holds. A value given as a limit tells only on which side of the number the result lay.

In the data set the parent is B1. In words: yeast fitness relative to wild type (ratio to wild type); higher = fitter; tRNA-Arg(CCU), competitive growth, 37 C, YPD. The gist of the method:
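Gene amplicons from the start population and from each of six end populations were read by 100-nucleotide paired-end sequencing. Those end populations came from pooled Saccharomyces cerevisiae strains carrying tRNA-Arg(CCU) gene variants at the native locus, competed in YPD at 37°C for 24 hours. Fitness relative to wild type was worked out from changes in genotype frequencies. Genotypes needed ≥ 100 starting reads, and estimates < 0.5 were set to 0.5.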
As for GUUCCGUUGGCGUAAUGGUAACGCGUCUCCCUCCUAAGGAGAAGACUGUGGGUUCGAGUCGCGUACGGCACG, the yeast fitness came out at 0.559.

On to GUUCCGUUGGCGUAAUGGUAACGCGUGUUCCUCCUAAGGAGAAGACUGUGGGUUCGAGUCCCGUACGGAUCG, for which the yeast fitness is at most 0.5.

Turning to GUUCCGUUGGCGUAAUGGUAACGCCUCUGCCGCCUAAGGAGAUGACUGCAGGUUCGAGUCCCGUACGGAACG, the yeast fitness is at most 0.5.

As to GUUCCGUUGGCGUAAUGGUUACGCGUCCCCCUCCUAAGGAGAAGACUGCGGGUUCGAGUCCCGUACGGCACG, the yeast fitness was 0.699.

Turning to GUUCCGUUGGAGUAAUGGUAACGCCUCUUCCUCCUAAGGAGAAGACUGCGGGUUCGGGUCCCGUACGGAACG, the yeast fitness was at most 0.5.

As for GUUUCGUUGGCGUAAUGGUAACCCGUCUCCCUCCUCAGGAGAAGACUGCGGGUUGGUGUCCCGUACAGAACG, the yeast fitness was at most 0.5.

Regarding GUUCCGUUGGCGUAAUGGAAACGCGUAUCCCUCCUAAGGAGAAGCCUGCGGGUUCGAGUCCCGUACGGAACG, the yeast fitness came to 0.557.

In the case of GUUCCGUUGGGGUAUUGGUAACGGGUCUCCCUCCUAAGGGGAAGACUGCGGGUUCGAGUCCUGUACGGACCG, the yeast fitness came out at 0.614.

Regarding GUUUCGUUGGCGUAAUGGUAACGCGUCUCCCUCCUAAGGACAAGACUGCGGGUUCGAGUCCCGUACGGAACG, the yeast fitness stood at 0.819.

Take GUUCCGUUGGCAUAAUGGUAACGCGUCUGCCUCCUAAGGAGAAGACUGCGGGUUCGAGUCCCGUUCGGAACG: the yeast fitness turned out to be 0.58.

For the variant GUUCCGUUGGCGUAAUGGUAACGCGUCUCCCUCCUAAGGAGAAGACAGCGGGUUCGAGUCUCGUACGGACCG, the yeast fitness amounted to 0.558.

In the case of GUUCGGUUGGCGUAAUGGUUACGCGUCUCCCUCCUAAGGAGAAGACUGCGGGUUCGAGUCCCGUGCGGAACG, the yeast fitness amounted to 0.65.

Take GUUCCGAUGCCGUAAUGGUAACGCGUCUCCCUCCUAAGGAAAAGACUGCGGGUUCGAGUCCCGUACGGAACG: the yeast fitness is at most 0.5.

On to GUUCCGUUGGCGUAAUGGUAACACGUCUUCUUCCUAAGGAGGAGACUGCGGGUUCGAGUCCCGUACGGAACG, for which the yeast fitness is at most 0.5.

In the case of GUUCCGUUGGCGUAAUGGUAACGUGUCUCCCUCCUAAGGCGAAGACUGCGGCUUCGAGUCCCGUACAGAACG, the yeast fitness was at most 0.5.

As for GUUCCGUUAGCGUAAUGGUAACGCGUCUCCCUUCUCAGGAGAAGCCUACGGGUUAGAGUCCCGUACGGAACG, the yeast fitness was at most 0.5.

For GUUCCGUUGGCGUAGUGGUAACGCGUCUCCCUCCUAAGGAGAAGACUACGGGUUCGAGUCCCGUAUGGAACG, the yeast fitness was found to be 0.747.

Consider GUUCCGUUGGCGUAAAGGUAACGCGUCUCCCUCCUAAGCAGAAGACUGCGGGUUCGAGUCCCGUACGGAACG, for which the yeast fitness was found to be 0.646.

Regarding GUUCCGUUGGCGUAAUAGUAAUGCGUCCCCCUCCUAAGGAGAAGACUGCGGGUGCGCGUCCCGUACGGAACG, the yeast fitness is at most 0.5.

For the variant GUCCCGUUGGCAUAAUGGUAACGCGUCUCUCUCCUAAGGAGAAGAGUGCGGGUUCGAGUCCCGUACGGAACG, the yeast fitness is at most 0.5.

On to GUUCGGUUAGCGUAAUGGUAACGCCUUUCCCUCCUAAGGAGAAGACUGCGGGUUCAAGUCCCGUACGGAACG, for which the yeast fitness worked out at 0.6.

Consider GUUCCGUUGGCAUAAUGGUAACGGGUCUCCCUCCUAAGGCGACGAUUGUGGGUUCGAGUCCCGUACGCUACG, for which the yeast fitness is at most 0.5.

Turning to GUUCCGUUGGCGUAAUGGUAAUGCGUCUCCCUCCUAAGGAGAAGACAGCGGGUUCGAGUCCCAUACGGAACG, the yeast fitness worked out at 0.503.

With GUUCCGUUGGCGUAAUGGUAACGCAUCUACCUCCUAAGGAGGAGACUGCGGGUUCGAGUCCCGUACGGAACG, the yeast fitness is at most 0.5.

As to GUUCCAUUGGCGAAAUGGUAACGCGCCUCGCUCCUAAGGAGAAGACUGCGGGUUCGAGUCCCGUCCGGAACG, the yeast fitness is at most 0.5.

GUUCCGUUGGCGUAAUGGUAACGCGUCUCCCUUCUAAGGAGCAGACUGCGGGUUCGAGUCCCGCACGGAGCG: the yeast fitness is at most 0.5.

On to GUUCCGUUGGAGUAAUGGUAACGCGUCUCCCUCCUAAGGAGAAGACUGCGGGUUCGAGCCAUGUACGGAACG, for which the yeast fitness was at most 0.5.

With GUUACGUUGACGUAAUGGUAACGCGUCUCCCUCCUAAGGAGAAGACUGCGGGUUCCAGUGCCGUAUGGAACG, the yeast fitness was at most 0.5.

Regarding GUUCCGUUGGCGUAAUGGUAAUGCCUCCCCCUCCUGAGGAGAAGACUGCGAGUUCGAGUCCCGUACAGAACG, the yeast fitness was at most 0.5.

Take GUUCCGUUGGCGUAAUGGUGACGCGUCUCCCUCCUAAGGAGAAGACUGCGGGUUCGAGACCCGUACGGACCG: the yeast fitness came to 0.646.

For GUUCCGUUGGCGUAAUGGUAACACGUCUCCCUCCUAAGGACAAGACUGGGGGUUCGAGUCCCGUACGGAACG, the yeast fitness came out at 0.854.

As for GUGCCGUUGGCGUAAUCGUAACGCGUCUCCCUACUAAGGAGAAGACUGCGGGGACGAGUCCCGUACGGAACG, the yeast fitness is at most 0.5.

Turning to GUUCCGUUGGCGUAAUAGUAACGCGUCUCCGUCCUAAGGAGAAGACUGGGGGUUCGAGUCCCGUACGGAACG, the yeast fitness is at most 0.5.

Take GUUCAGUUGGCGUAACGGUAACGCGUCUCACUCCUAAGGAGAAGUCUGCCGGUUCGAGUCCCAUACGGAACG: the yeast fitness is at most 0.5.

Take GUUCCGUUGGCGUAGUGGUAGCGCGUCUCCCUCGUAAGGAGAAGGCUGCGGGUUCGAGUCCCGUCCGGAACG: the yeast fitness was determined as 0.67.

On to GUUCUGUUGGCGUAAUGGUAACGCGUCUCCCUCGUAUGGAGAAGACUGGGGGUUCAAGUCCCGUACGGAACG, for which the yeast fitness was at most 0.5.

GUUCCGUCGGCGUAAUGGUAACGCGUCUCCCUCCUAAGGAGAAGACUGCGGGUUCGAGUCCCGUACAGAACG: the yeast fitness was 0.85.
